According to PubChem BioAssay:
The source made the active and inactive calls.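 The calls were made as follows, unless noted: active = viability at or below 10% of carrier control in both of two separate runs; inconclusive = viability at or below 10% in only one of the two runs; inactive = the rest.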

Key:
[1] = molecular target: Pantothenate synthetase (Mycobacterium tuberculosis (strain ATCC 25618 / H37Rv)) (UniProt P9WIL5); test: Coupled enzyme confirmation of inhibitors against recombinant Mtb PanC (AID 375; call rule not given here;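 also: 0% = full reaction with vehicle and 100% = no enzyme background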); details: coupled enzyme assay; at 10 µM, stronger effect = higher value
[2] = Her2 expression decrease, cell viability multiplex – SKBR3 breast tumor cells, AlphaScreen, ATP viability, primary screen (AID 461;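 active = Her2 level under about 52% in both replicate screens, with viability over 70% of control, limit read from the data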;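 as to Her2 level: lower value means less Her2 protein in the cells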;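 as to viability: percent of carrier control wells set as 100% viability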); details: SKBR3 Her2 protein level, 18-24 h, measured here: SKBR3 viability, ATP luminescence, at 10 µM
[3] = molecular target: Receptor tyrosine-protein kinase erbB-2 (Homo sapiens) (UniProt P04626); test: as above; details: 18-24 h, at 10 µM, stronger effect = lower value
[4] = reduced viability of SK-BR-3 breast cancer cells – cell-based, 24 h, human, pilot screen (AID 572); details: SK-BR-3 viability, CellTiter-Glo luminescence, at 10 µM, stronger effect = lower value;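 also: compound exposure lasted between 18 and 24 h rather than exactly 24 h; 100% = carrier-treated control wells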
[5] = HUVEC growth inhibition – cell-based, human, primary screen (AID 575;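 active = viability at or below 30% in both replicate assays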;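 also: 100% = median of untreated cell wells with 0.1% DMSO on each plate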); details: HUVEC proliferation, CellTiter-Glo luminescence, 72 h; at 10 µM; stronger effect = lower value
Method in brief: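 system = HUVEC primary cells | amount = 1250 cells/well | buffer or medium = supplemented EBM, 2% fetal bovine serum | dosing = single-point 10 µM, DMSO 0.1% final | times = 72 h compound incubation | detection = CTG luminescence | read-out = % viability relative to median vehicle-well signal on each plate | control set = vehicle and MePR control wells | format = collagen-coated 384-well format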

[6] = H69AR cell proliferation blockers – human, duplicate replicates, primary screen (AID 580;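 active = viability at or under a set limit in both replicates, limit being median viability minus 3 SD, cut at about 48% in these data, passing the limit was not always enough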;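 also: 100% = mean luminescence of untreated wells and 0% = no signal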); details: H69AR lung tumor cells viability, ATP luminescence, 72 h; at 10 µM; stronger effect = lower value
[7] = MRP1 drug-resistance reversers in H69AR cells – cell-based, doxorubicin co-treatment, pilot screen (AID 601;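 active = viability loss from added drug above about 55%, and viability with drug at most 40%, in both replicates, limit read from the data, passing the limit was not always enough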); details: CellTiter-Glo, 72 h, at 10 µM; for differential viability (reversal): stronger effect = higher value
[8] = yeast transport mutant growth inhibition pilot in 384-well plates, post-Golgi transport modulator project (AID 636; in the data active = inhibition above about 31%); details: absorbance 615 nm, about 18 h, stronger effect = higher value
[9] = growth suppression of yeast trafficking mutant, preliminary HTS, modulators of trafficking downstream of Golgi apparatus project, 1536-format plate, OD 615 nm (AID 637; in the data active = inhibition above about 30%); details: yeast transport mutant growth, absorbance 615 nm, 18 h; stronger effect = higher value
[10] = H69AR cells + 2 uM doxorubicin, measured here: viability with 2 uM doxorubicin, stronger effect = lower value
[11] = H69AR cells, compound alone cytotoxicity

Sequence of Receptor tyrosine-protein kinase erbB-2 (Homo sapiens) (P04626 whole entry, looked up): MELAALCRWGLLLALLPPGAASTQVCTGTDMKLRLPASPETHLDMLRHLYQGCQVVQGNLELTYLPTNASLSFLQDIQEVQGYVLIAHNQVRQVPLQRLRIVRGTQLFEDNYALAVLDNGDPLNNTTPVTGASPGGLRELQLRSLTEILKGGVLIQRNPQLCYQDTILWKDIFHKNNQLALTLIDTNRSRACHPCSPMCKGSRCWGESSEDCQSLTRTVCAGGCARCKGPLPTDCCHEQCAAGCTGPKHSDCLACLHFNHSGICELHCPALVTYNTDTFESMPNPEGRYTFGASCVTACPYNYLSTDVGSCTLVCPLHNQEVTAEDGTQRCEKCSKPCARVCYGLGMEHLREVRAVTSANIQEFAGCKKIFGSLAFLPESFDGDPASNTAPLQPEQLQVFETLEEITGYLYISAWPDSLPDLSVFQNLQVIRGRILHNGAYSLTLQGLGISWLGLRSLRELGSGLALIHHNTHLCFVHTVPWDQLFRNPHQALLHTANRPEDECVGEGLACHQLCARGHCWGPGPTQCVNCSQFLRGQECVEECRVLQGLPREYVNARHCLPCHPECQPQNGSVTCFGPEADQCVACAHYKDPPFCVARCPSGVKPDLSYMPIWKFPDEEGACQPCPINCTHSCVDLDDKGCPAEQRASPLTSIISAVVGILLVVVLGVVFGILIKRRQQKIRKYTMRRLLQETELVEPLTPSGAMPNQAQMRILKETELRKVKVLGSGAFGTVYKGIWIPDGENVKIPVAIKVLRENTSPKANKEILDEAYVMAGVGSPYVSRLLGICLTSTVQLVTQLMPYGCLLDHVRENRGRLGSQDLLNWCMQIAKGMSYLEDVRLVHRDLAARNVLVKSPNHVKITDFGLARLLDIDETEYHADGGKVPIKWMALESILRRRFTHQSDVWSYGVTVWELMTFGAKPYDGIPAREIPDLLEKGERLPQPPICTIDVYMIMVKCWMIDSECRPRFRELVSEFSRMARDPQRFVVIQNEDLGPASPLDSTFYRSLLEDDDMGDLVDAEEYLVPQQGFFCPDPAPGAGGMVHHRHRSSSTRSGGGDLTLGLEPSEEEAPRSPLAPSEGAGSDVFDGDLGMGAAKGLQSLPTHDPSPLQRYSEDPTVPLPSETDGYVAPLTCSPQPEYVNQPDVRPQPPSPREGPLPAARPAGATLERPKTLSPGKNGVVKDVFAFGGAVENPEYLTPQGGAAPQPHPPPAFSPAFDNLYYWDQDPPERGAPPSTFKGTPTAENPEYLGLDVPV
Sequence of Pantothenate synthetase (Mycobacterium tuberculosis (strain ATCC 25618 / H37Rv)) (P9WIL5 whole entry, looked up): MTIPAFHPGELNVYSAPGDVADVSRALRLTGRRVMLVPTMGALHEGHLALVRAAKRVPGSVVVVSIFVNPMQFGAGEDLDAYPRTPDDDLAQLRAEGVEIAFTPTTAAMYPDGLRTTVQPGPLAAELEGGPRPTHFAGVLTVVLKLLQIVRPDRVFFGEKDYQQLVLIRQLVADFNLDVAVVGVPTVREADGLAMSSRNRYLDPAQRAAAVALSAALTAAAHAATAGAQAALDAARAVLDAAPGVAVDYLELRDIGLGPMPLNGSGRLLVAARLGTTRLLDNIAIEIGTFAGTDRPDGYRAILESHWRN

Compound | inhibition [1] | viability [2] [%] | Her2 level [3] | viability [4] | viability [5] | viability [6] | differential viability (reversal) ([7]; H69AR cells + 2 uM doxorubicin) | viability [7, 10] [%] | viability [7, 11] [%] | inhibition [8] | inhibition [9]
C=CCn1c(O)c(C(C)=NCCCO)c(=O)[nH]c1=O | 0% (inactive) | 93 | 114% (inactive) | 93% (inactive) | 107% (inactive) | 94.3% (inactive) | 2.26% (inactive) | 92.1 | 94.3 | -4.94% (inactive) | -8.5% (inactive)
c1ccc(C2CC3CC(c4ccco4)N2O3)cc1 (centres undefined) | 0% (inactive) | 93 | 89.5% (inactive) | 93% (inactive) | 82.8% (inactive) | 113% (inactive) | 22.5% (inactive) | 90.9 | 113 | -0.4% (inactive) | -7.74% (inactive)
NCC1(CC(=O)O)CCCCC1 | 3% (inactive) |  |  | 105% (inactive) | 101% (inactive) | 96.8% (inactive) | 7.93% (inactive) | 88.9 | 96.8 | -1.17% (inactive) | 2% (inactive)
Cc1ccc(C)c(C2(O)CC(C)N(C)CC2C)c1 (centres undefined) | 0% (inactive) | 110 | 103% (inactive) | 110% (inactive) | 94.9% (inactive) | 102% (inactive) | 10.4% (inactive) | 91.7 | 102 | -1.32% (inactive) | -2.7% (inactive)
O=c1[nH]c(=O)n(CCc2ccc(F)cc2)c(O)c1C=NCCCn1ccnc1 | 0% (inactive) | 114 | 84% (inactive) | 114% (inactive) | 99.5% (inactive) | 102% (inactive) | 15.3% (inactive) | 86.8 | 102 | -4.8% (inactive) | 3.28% (inactive)
CCOc1cccc(N2C(=O)CC(=O)NC2=O)c1 | 0% (inactive) |  |  | 124% (inactive) | 107% (inactive) | 94.5% (inactive) | -2.27% (inactive) | 96.8 | 94.5 | -2.6% (inactive) | -8.55% (inactive)
Cc1ccc(-c2nc(CS(=O)CC(=O)N3CCC4(CC3)OCCO4)c(C)o2)cc1 (centres undefined) | 0% (inactive) | 92.5 | 99% (inactive) | 92.5% (inactive) | 96.4% (inactive) | 85.1% (inactive) | -10.6% (inactive) | 95.7 | 85.1 | -4.42% (inactive) | -0.79% (inactive)
O=C(Cn1ncc2c3ccccc3n(Cc3ccc(F)cc3)c2c1=O)N1CCC2(CC1)OCCO2 | 7% (inactive) |  |  | 86% (inactive) | 96% (inactive) | 89.2% (inactive) | -9.23% (inactive) | 98.4 | 89.2 | -5.41% (inactive) | -2.55% (inactive)
[N-]=[N+]=CC(=O)OC[C@H](N)C(=O)O | 0% (inactive) |  |  | 99% (inactive) | 96.5% (inactive) | 88.5% (inactive) | -17.2% (inactive) | 106 | 88.5 | 1.56% (inactive) | 1.83% (inactive)
CCOC(=O)C1SC2(C(F)F)CC1(O)c1c(c(OC)c3occc3c1OC)O2 (centres undefined) | 0% (inactive) |  |  | 91% (inactive) | 93.3% (inactive) | 104% (inactive) | 22.9% (inactive) | 80.9 | 104 | -4.73% (inactive) | 0.73% (inactive)
O=c1[nH]c(=O)n(-c2cccc3ccccc23)c(O)c1C=NCCCn1ccnc1 | 0% (inactive) |  |  | 63% (inactive) | 101% (inactive) | 102% (inactive) | 10% (inactive) | 92 | 102 | -5.21% (inactive) | 1.27% (inactive)
OCCOCC#CCN1CCOCC1 | 0% (inactive) | 102 | 114% (inactive) | 102% (inactive) | 101% (inactive) | 93.8% (inactive) | 3.84% (inactive) | 89.9 | 93.8 | -1.45% (inactive) | 1.31% (inactive)
CC1CCC(C(=O)NC(C(=O)N2CCC3(CC2)OCCO3)C(C)C)CC1 (centres undefined) | 3% (inactive) | 96.5 | 98.5% (inactive) | 96.5% (inactive) | 114% (inactive) | 99.5% (inactive) | 8.49% (inactive) | 91 | 99.5 | -6.36% (inactive) | -5.25% (inactive)
O=c1[nH]c(=O)n(CCc2ccccc2)c(O)c1C=NCCN1CCNCC1 | 6% (inactive) | 99 | 91.5% (inactive) | 99% (inactive) | 108% (inactive) | 93% (inactive) | 1.67% (inactive) | 91.3 | 93 | -1.58% (inactive) | 5.16% (inactive)
CCCCn1c(O)c(C(C)=NC(Cc2c[nH]c3ccccc23)C(=O)OC)c(=O)[nH]c1=O (centres undefined) | 1% (inactive) |  |  | 91% (inactive) | 84.5% (inactive) | 96.5% (inactive) | 2.8% (inactive) | 93.7 | 96.5 | -4.93% (inactive) | -2.1% (inactive)
CCN(CC)CCN=Cc1c(O)n(CCC2=CCCCC2)c(=O)[nH]c1=O | 5% (inactive) | 90.5 | 86% (inactive) | 90.5% (inactive) | 62.5% (inactive) | 74.7% (inactive) | -11.4% (inactive) | 86.1 | 74.7 | -5.84% (inactive) | -4.29% (inactive)

Compound | inhibition [1] | viability [2] [%] | Her2 level [3] | viability [4] | viability [5] | viability [6] | differential viability (reversal) ([7]; H69AR cells + 2 uM doxorubicin) | viability [7, 10] [%] | viability [7, 11] [%] | inhibition [8] | inhibition [9]
CCCC(C)(COC(N)=O)COC(=O)NC(C)C (centres undefined) | 0% (inactive) |  |  | 88% (inactive) | 86.4% (inactive) | 100% (inactive) | -3.16% (inactive) | 103 | 100 | -1.69% (inactive) | 4.17% (inactive)
Cc1ccc(C(=O)C2CN3CCC2CC3)cc1 (centres undefined) | 0% (inactive) | 93 | 91% (inactive) | 93% (inactive) | 94.3% (inactive) | 97.6% (inactive) | 4.27% (inactive) | 93.3 | 97.6 | -4.55% (inactive) | 4.5% (inactive)
c1ccc2c3c([nH]c2c1)CNCC3 | 0% (inactive) |  |  | 116% (inactive) | 77.7% (inactive) | 89.9% (inactive) | 9.92% (inactive) | 80 | 89.9 | -1.17% (inactive) | 0.5% (inactive)
O=c1[nH]c(=O)n(Cc2ccco2)c(O)c1C=NCCCn1ccnc1 | 0% (inactive) | 88.5 | 104% (inactive) | 88.5% (inactive) | 93.5% (inactive) | 95.2% (inactive) | 0.33% (inactive) | 94.8 | 95.2 | 0.77% (inactive) | -3.33% (inactive)
CCCNC(=O)c1c(N)n(Cc2ccc3c(c2)OCO3)c2nc3ccccc3nc12 | 0% (inactive) |  |  | 102% (inactive) | 21.8% (active) | 43.8% (active) | 6.99% (inactive) | 36.8 | 43.8 | -3.2% (inactive) | 0.66% (inactive)
COc1ccc(CCNC(=O)c2c(N)n(CCN3CCOCC3)c3nc4ccccc4nc23)cc1 | 0% (inactive) | 104 | 87.5% (inactive) | 104% (inactive) |  | 19.3% (active) | -20.5% (inactive) | 39.8 | 19.3 | 3.82% (inactive) | 1.82% (inactive)
O=C1CC(c2ccccc2)CC(O)=C1C=NCCN1CCN(C(=O)Cc2ccccc2)CC1 (centres undefined) | 0% (inactive) | 122 | 97% (inactive) | 122% (inactive) | 91.2% (inactive) | 92.1% (inactive) | -2.69% (inactive) | 94.8 | 92.1 | -0.26% (inactive) | 11.5% (inactive)
Clc1ccc(COC(Cn2ccnc2)c2ccc(Cl)cc2Cl)c(Cl)c1 (centres undefined) | 2% (inactive) | 105 | 20% (active) | 105% (inactive) | 9.27% (active) |  | -27.5% (inactive) | 58.6 | 31 |  | 
Cn1c(=O)cc(OCC(=O)N2CCN(C3CCCCC3)CC2)c2ccccc21 | 0% (inactive) | 87 | 88% (inactive) | 87% (inactive) | 82% (inactive) | 85.2% (inactive) | 3.09% (inactive) | 82.1 | 85.2 | -1.47% (inactive) | -1.15% (inactive)
CC(C)C(=O)N1CCN(CCN=Cc2c(O)n(C)c(=O)n(C)c2=O)CC1 | 3% (inactive) | 100 | 116% (inactive) | 100% (inactive) | 122% (inactive) | 96.5% (inactive) | -0.17% (inactive) | 96.7 | 96.5 | -5.39% (inactive) | -1.48% (inactive)
O=C1CC[C@@]2(O)[C@H]3Cc4ccc(O)c5c4[C@@]2(CCN3CC2CC2)[C@H]1O5 | 4% (inactive) |  |  | 95% (inactive) | 90.6% (inactive) | 99.5% (inactive) | 11% (inactive) | 88.6 | 99.5 | 0.26% (inactive) | 2.17% (inactive)
CC(=O)N1CC(=O)Nc2ccc(Cl)cc2C1c1ccc(F)cc1 (centres undefined) | 0% (inactive) | 92.5 | 102% (inactive) | 92.5% (inactive) | 88.5% (inactive) | 97.5% (inactive) | 25.5% (inactive) | 72 | 97.5 | -3.29% (inactive) | -3.45% (inactive)
Cc1cc(NC(=O)COC(=O)c2c(C)nn(Cc3ccccc3)c2Cl)no1 | 0% (inactive) | 96 | 102% (inactive) | 96% (inactive) | 79.2% (inactive) | 105% (inactive) | 19% (inactive) | 86 | 105 | -4.27% (inactive) | -8.03% (inactive)
COC1=CC(=O)OC(/C=C/c2ccccc2)C1 (centres undefined) | 0% (inactive) |  |  | 124% (inactive) | 96.6% (inactive) | 87.6% (inactive) | 2.78% (inactive) | 84.8 | 87.6 | -1.56% (inactive) | -4.5% (inactive)
O=C(O)c1nonc1-c1nonc1C(=O)O | 0% (inactive) | 99 | 114% (inactive) | 99% (inactive) | 100% (inactive) | 99% (inactive) | 1.51% (inactive) | 97.5 | 99 | -1.97% (inactive) | 6.39% (inactive)
CCN1CCN(C(=O)COc2cc(=O)n(CC)c3ccccc23)CC1 | 0% (inactive) | 80.5 | 104% (inactive) | 80.5% (inactive) | 89.2% (inactive) | 90.3% (inactive) | 22.7% (inactive) | 67.6 | 90.3 | 0.38% (inactive) | 0.67% (inactive)
